The inhibition is the share of the control response that was lost under treatment. Broadly, the pKi is −log10 of the Ki, conventionally taken in molar units. High values mean a small Ki, low ones a large Ki.

Assay [1] has as its target Receptor-type tyrosine-protein phosphatase F (Homo sapiens) (UniProt P10586). Briefly: Inhibitory activity against phosphatase (LAR) at a concentration of 100 uM. The method in brief: (§1)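 Purified recombinant human enzyme constructs; PTP1B is a C-terminally truncated soluble form, tested alongside LAR and SHP-2. Activity is read as the initial rate of p-nitrophenyl phosphate (pNPP) hydrolysis and reported as percent inhibition. PTP1B is tested at 100, 10 and 1 µM, or 10 and 1 µM in the salicylate series; LAR and SHP-2 at 100 µM.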

The nature of assay [2]: Uptake of 2-DOG (2-deoxyglucose) into L6 myocytes in the presence of half-maximal concentration of insulin at 100 uM. Format: functional, Rattus norvegicus. The method, boiled down: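 L6 myotubes are exposed to compound at 100 µM with 10 nM insulin, a dose eliciting about 50% of maximal uptake. The initial rate of 2-[3H]deoxyglucose uptake is measured, with L-[14C]glucose marking extracellular space, and normalized to recovered lysate protein. Net insulin-dependent transport with inhibitor is expressed as a percent of that without inhibitor.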

Assay [3] addresses T1, Tyrosine-protein phosphatase non-receptor type 11 (Homo sapiens) (UniProt Q06124).
T1 sequence (whole entry): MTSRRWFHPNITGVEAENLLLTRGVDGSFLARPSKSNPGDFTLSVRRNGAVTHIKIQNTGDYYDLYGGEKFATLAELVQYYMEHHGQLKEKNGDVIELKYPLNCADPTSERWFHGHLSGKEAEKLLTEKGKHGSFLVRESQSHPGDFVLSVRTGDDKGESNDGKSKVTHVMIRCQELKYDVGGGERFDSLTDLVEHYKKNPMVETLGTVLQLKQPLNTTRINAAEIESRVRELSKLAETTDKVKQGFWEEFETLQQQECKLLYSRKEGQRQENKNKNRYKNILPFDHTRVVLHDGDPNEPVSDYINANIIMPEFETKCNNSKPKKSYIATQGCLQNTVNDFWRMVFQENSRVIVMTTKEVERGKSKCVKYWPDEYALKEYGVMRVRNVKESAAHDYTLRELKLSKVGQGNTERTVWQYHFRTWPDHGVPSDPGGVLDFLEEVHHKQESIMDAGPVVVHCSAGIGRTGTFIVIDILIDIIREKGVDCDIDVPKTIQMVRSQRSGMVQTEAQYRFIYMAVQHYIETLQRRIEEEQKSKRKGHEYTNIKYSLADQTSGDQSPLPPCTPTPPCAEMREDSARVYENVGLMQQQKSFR
Briefly: Inhibition of recombinant human phosphatase (SHP-2) at a concentration of 100 uM. The method in brief:
as §1

Assay [4] concerns the target T2, Tyrosine-protein phosphatase non-receptor type 1 (Homo sapiens) (UniProt P18031).
T2 sequence (whole entry): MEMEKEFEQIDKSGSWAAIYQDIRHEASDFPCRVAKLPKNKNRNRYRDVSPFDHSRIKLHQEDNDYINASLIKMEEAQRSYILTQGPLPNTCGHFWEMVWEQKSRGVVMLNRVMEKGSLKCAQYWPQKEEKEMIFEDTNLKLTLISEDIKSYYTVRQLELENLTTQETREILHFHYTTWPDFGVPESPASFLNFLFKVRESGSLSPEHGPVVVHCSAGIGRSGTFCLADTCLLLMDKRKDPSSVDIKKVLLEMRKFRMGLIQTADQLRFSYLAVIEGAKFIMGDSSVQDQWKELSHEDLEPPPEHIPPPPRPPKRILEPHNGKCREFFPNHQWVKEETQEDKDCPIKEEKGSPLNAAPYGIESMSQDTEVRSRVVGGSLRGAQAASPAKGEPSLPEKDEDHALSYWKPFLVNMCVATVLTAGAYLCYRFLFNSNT
Briefly: Inhibitory activity against human protein tyrosine phosphatase 1B (PTP1B) at a concentration of 1 uM. The method in brief:
as §1

Assay [5] has as its target T2, Tyrosine-protein phosphatase non-receptor type 1 (Homo sapiens). Briefly: Inhibitory activity against human protein tyrosine phosphatase 1B (PTP1B) at a concentration of 100 uM. The method, boiled down: as §1
The target is the same in assay [6]. Briefly: Inhibitory activity against human protein tyrosine phosphatase 1B (PTP1B) at a concentration of 10 uM. The method, boiled down: as §1
The target of assay [7] is T3, Tyrosine-protein phosphatase non-receptor type 1 (Homo sapiens, UniProt P18031).
T3 sequence (P18031 whole entry): T2 sequence (whole entry)
Put plainly: Inhibitory activity against human protein tyrosine phosphatase 1B (PTP1B). The method, boiled down:
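Ki against a C-terminally truncated, soluble recombinant human PTP1B. Initial rates of pNPP hydrolysis are measured, and the Ki is computed by the Cornish-Bowden direct linear method.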

pKi: −log10 of the molar value. Square brackets hold non-standard residues; d marks the D form. Peptide text beside a SMILES is read from it. sY = N[C@@H](Cc1ccc(OS(=O)(=O)O)cc1)C(=O)O; Nle = CCCC[C@H](N)C(=O)O

Chain of Receptor-type tyrosine-protein phosphatase F (Homo sapiens) (P10586 whole entry, the tested form may be a part): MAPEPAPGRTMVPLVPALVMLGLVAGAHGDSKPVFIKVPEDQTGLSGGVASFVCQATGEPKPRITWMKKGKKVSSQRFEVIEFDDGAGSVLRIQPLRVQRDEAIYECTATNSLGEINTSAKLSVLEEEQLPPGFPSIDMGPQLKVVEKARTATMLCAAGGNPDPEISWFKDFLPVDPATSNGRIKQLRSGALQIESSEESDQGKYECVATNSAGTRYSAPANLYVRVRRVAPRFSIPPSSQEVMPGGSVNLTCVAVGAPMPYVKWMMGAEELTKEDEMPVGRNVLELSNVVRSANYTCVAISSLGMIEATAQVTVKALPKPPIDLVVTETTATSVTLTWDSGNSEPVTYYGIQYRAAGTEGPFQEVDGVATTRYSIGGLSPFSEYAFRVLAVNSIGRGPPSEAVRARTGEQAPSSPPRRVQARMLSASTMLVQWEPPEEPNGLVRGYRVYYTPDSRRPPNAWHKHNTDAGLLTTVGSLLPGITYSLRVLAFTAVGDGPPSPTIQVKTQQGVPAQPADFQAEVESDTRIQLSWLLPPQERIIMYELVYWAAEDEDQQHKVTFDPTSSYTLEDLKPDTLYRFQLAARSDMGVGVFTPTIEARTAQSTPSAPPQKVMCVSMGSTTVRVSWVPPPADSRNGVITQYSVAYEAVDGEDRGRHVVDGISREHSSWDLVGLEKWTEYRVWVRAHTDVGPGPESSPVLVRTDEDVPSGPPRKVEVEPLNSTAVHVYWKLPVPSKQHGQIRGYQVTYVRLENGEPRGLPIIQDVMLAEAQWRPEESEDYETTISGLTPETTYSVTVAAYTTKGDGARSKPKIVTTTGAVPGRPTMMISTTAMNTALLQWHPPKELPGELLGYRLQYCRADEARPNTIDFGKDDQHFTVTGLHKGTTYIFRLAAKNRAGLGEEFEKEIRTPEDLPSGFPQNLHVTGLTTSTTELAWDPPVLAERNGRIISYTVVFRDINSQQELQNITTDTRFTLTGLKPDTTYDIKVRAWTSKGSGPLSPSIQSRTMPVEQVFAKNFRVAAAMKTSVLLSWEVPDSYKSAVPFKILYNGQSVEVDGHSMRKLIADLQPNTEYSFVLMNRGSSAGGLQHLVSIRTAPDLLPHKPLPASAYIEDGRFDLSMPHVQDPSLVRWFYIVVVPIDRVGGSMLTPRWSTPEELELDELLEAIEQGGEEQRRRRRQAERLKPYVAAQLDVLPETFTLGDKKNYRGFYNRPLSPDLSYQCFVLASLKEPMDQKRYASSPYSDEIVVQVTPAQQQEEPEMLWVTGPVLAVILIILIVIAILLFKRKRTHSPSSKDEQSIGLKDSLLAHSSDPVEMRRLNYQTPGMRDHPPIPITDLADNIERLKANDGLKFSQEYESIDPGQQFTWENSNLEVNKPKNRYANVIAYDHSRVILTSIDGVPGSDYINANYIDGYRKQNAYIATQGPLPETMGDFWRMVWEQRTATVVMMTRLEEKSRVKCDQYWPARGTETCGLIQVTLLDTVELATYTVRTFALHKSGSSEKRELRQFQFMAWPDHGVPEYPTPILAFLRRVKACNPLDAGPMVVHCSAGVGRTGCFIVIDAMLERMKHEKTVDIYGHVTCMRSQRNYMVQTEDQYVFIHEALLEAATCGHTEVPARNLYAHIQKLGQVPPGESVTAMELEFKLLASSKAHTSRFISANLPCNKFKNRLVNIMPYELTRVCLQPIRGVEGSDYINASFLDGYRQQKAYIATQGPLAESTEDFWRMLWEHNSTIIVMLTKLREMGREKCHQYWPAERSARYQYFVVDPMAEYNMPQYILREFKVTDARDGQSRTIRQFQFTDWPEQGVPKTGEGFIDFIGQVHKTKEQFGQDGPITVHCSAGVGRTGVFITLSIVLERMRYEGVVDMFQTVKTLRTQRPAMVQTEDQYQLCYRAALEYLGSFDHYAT

`CCCCCNC(=O)[C@H](Cc1ccc(OC(C(=O)O)C(=O)O)cc1)NC(=O)[C@H](CC(N)=O)NC(=O)OC(C)(C)C`: the inhibition worked out at 0% in assay [1]; 8% in assay [3]; 9% in assay [4]; 85% in assay [5]; 40% in assay [6]. Moreover, in assay [2], the “Control Uptake” value amounted to 110%.

Take `CCCCCNC(=O)[C@H](Cc1ccc(OC(C(=O)O)C(=O)O)cc1)NC(=O)[C@H](COCc1ccccc1)NC(=O)OC(C)(C)C`: the inhibition in assay [1] worked out at 3%; in assay [3], 0%; in assay [4], 3%; in assay [5] it was 71%; in assay [6], 19%. Also, in assay [2], the “Control Uptake” value stood at 79%.

`CCCCCNC(=O)[C@H](Cc1ccc(OC(C(=O)O)C(=O)O)cc1)NC(=O)[C@H](CCSC)NC(=O)OC(C)(C)C`: the inhibition in assay [1] worked out at 0%; in assay [3] it was 4%; in assay [4], 5%; in assay [5] it was 82%; in assay [6], 25%. Also, the “Control Uptake” value in assay [2] was found to be 74%.

Regarding `CCCCCNC(=O)[C@H](Cc1ccc(OC(C(=O)O)C(=O)O)cc1)NC(=O)[C@H](Cc1ccccc1)NS(=O)(=O)Cc1ccccc1`, the inhibition is 6% in assay [1]; 10% in assay [3]; 4% in assay [4]; 62% in assay [5]; 16% in assay [6]. In assay [2], the “Control Uptake” value is recorded as 98%.

Consider `CCCCCNC(=O)[C@H](Cc1ccc(OC(C(=O)O)C(=O)O)cc1)NC(=O)[C@H](Cc1ccc2ccccc2c1)NC(=O)OC(C)(C)C`, for which the inhibition in assay [1] is 4%; in assay [3], 3%; in assay [4], 3%; in assay [5] it was 90%; in assay [6] it was 29%. For the same compound, in assay [2], the “Control Uptake” value is on record as 62%.

As to `CCCCCNC(=O)[C@H](Cc1ccc(OC(C(=O)O)C(=O)O)cc1)NC(=O)[C@H](Cc1ccccc1)NC(=O)CCOC`, the inhibition came out at 6% in assay [1]; 11% in assay [3]; 19% in assay [4]; 94% in assay [5]; 65% in assay [6]. Also, in assay [2], the “Control Uptake” value was found to be 104%.

As to `CCCCCNC(=O)[C@H](Cc1ccc(OC(C(=O)O)C(=O)O)cc1)NC(=O)[C@H](Cc1ccccc1)NS(C)(=O)=O`, the inhibition was 0% in assay [1]; 8% in assay [3]; 9% in assay [4]; 86% in assay [5]; 40% in assay [6]. In addition, in assay [2], the “Control Uptake” value amounted to 93%.

The compound `CCCCCNC(=O)[C@H](Cc1ccc(OCC(=O)O)c(C(=O)O)c1)NC(=O)[C@H](Cc1ccccc1)NC(=O)CCC(=O)O` gave a pKi in assay [7] of 6.66.

With `CCCCCNC(=O)[C@H](Cc1ccc(OC(C(=O)O)C(=O)O)cc1)NC(=O)[C@H](Cc1c[nH]c2ccccc12)NC(=O)OC(C)(C)C`, the inhibition in assay [1] turned out to be 18%; in assay [3], 9%; in assay [4] it was 10%; in assay [5], 89%; in assay [6], 44%. In assay [2], the “Control Uptake” value worked out at 92%.

`CCCCCNC(=O)[C@H](Cc1ccc(OC(C(=O)O)C(=O)O)cc1)NC(=O)[C@H](CCc1ccccc1)NC(=O)OC(C)(C)C`: the inhibition was 7% in assay [1]; 0% in assay [3]; 2% in assay [4]; 77% in assay [5]; 17% in assay [6]. Further, the “Control Uptake” value in assay [2] came out at 104%.

On to `CCCCCNC(=O)[C@H](Cc1ccc(OC(C(=O)O)C(=O)O)cc1)NC(=O)[C@H](CC(C)C)NC(=O)OC(C)(C)C`, for which the inhibition in assay [1] was 3%; in assay [3], 5%; in assay [4] it was 4%; in assay [5] it was 76%; in assay [6], 24%. Further, the “Control Uptake” value in assay [2] is given as 84%.

With `CCCCCNC(=O)[C@H](Cc1ccc(OC(C(=O)O)C(=O)O)cc1)NC(=O)[C@H](Cc1ccccc1)NC(=O)NC(C)(C)C`, the inhibition in assay [1] came to 21%; in assay [3] it was 6%; in assay [4] it was 9%; in assay [5] it was 86%; in assay [6], 40%. In addition, the “Control Uptake” value in assay [2] was determined as 93%.

On to `CCCCCNC(=O)[C@H](Cc1ccc(OC(C(=O)O)C(=O)O)cc1)NC(=O)[C@H](Cc1ccccc1)NC(=O)CCNC(=O)OC(C)(C)C`, for which the inhibition in assay [1] turned out to be 2%; in assay [3] it was 8%; in assay [4], 14%; in assay [5], 93%; in assay [6], 62%. Moreover, the “Control Uptake” value in assay [2] was 87%.

The compound `CCCC[C@H](NC(=O)[C@H](Cc1ccc(OS(=O)(=O)O)cc1)NC(=O)[C@H](CC(=O)O)NC(C)=O)C(N)=O` (Ac-Asp-[sY]-[Nle]-NH2) had a pKi in assay [7] of 5.30.

For `CCCCCNC(=O)[C@H](Cc1ccc(OC(C(=O)O)C(=O)O)cc1)NC(=O)[C@H](CC1CCCCC1)NC(=O)OC(C)(C)C`, the inhibition in assay [1] amounted to 4%; in assay [3], 0%; in assay [4], 1%; in assay [5], 88%; in assay [6], 18%. The “Control Uptake” value in assay [2] was determined as 93%.

For the compound `CCCCCNC(=O)[C@H](Cc1ccc(OC(C(=O)O)C(=O)O)cc1)NC(=O)[C@H](Cc1cccc2ccccc12)NC(=O)OC(C)(C)C`, the inhibition was determined as 34% in assay [1]; 8% in assay [3]; 3% in assay [4]; 86% in assay [5]; 33% in assay [6]. Moreover, in assay [2], the “Control Uptake” value worked out at 84%.

Take `CCCCCNC(=O)[C@H](Cc1ccc(OC(C(=O)O)C(=O)O)cc1)NC(=O)[C@H](CSCc1ccccc1)NC(=O)OC(C)(C)C`: the inhibition in assay [1] was found to be 0%; in assay [3], 0%; in assay [4] it was 3%; in assay [5], 83%; in assay [6], 16%. In addition, in assay [2], the “Control Uptake” value amounted to 89%.

On to `CCCCCNC(=O)[C@H](Cc1ccc(OC(C(=O)O)C(=O)O)cc1)NC(=O)[C@H](Cc1ccccc1)NC(=O)CCN(CC)CC`, for which the inhibition was found to be 0% in assay [1]; 14% in assay [3]; 12% in assay [4]; 92% in assay [5]; 54% in assay [6]. Further, in assay [2], the “Control Uptake” value was determined as 89%.

As to `CCCCCNC(=O)[C@H](Cc1ccc(OC(C(=O)O)C(=O)O)cc1)NC(=O)[C@H](CC[S+](C)[O-])NC(=O)OC(C)(C)C` (stereo partly specified), the inhibition turned out to be 0% in assay [1]; 6% in assay [3]; 7% in assay [4]; 67% in assay [5]; 21% in assay [6]. Further, in assay [2], the “Control Uptake” value was found to be 70%.

Regarding `CCCCCNC(=O)[C@H](Cc1ccc(OC(C(=O)O)C(=O)O)cc1)NC(=O)[C@H](Cc1ccc(O)cc1)NC(=O)OC(C)(C)C`, the inhibition was determined as 0% in assay [1]; 5% in assay [3]; 10% in assay [4]; 90% in assay [5]; 50% in assay [6]. Also, in assay [2], the “Control Uptake” value turned out to be 96%.

With `CCCCCNC(=O)[C@H](Cc1ccc(OC(C(=O)O)C(=O)O)cc1)NC(=O)[C@H](Cc1c(F)c(F)c(F)c(F)c1F)NC(=O)OC(C)(C)C`, the inhibition in assay [1] turned out to be 8%; in assay [3] it was 0%; in assay [4], 5%; in assay [5], 80%; in assay [6], 25%. The “Control Uptake” value in assay [2] is listed as 100%.

The values above are taken from ChEMBL document CHEMBL1136635, “Modification of the N-terminus of peptidomimetic protein tyrosine phosphatase 1B (PTP1B) inhibitors: identification of analogues with cellular activity” (Bioorg Med Chem Lett, 2003).
